From PubChem BioAssay AID493239 (Broad Institute, 2011)
Values joined by “and” are separate entries in the source; they are usually repeats but may differ in a detail not shown here. Equal values may be shown once. Active and inactive are the calls of the source.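 The calls were made as follows: active = fitted curve crosses 40% activation at or below the top valid dose tested for that sample; inconclusive = flat fit between 30 and 70% activation, or poor fit; inactive = the rest, including activity in the opposite direction.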

Assays:
[1] = tested on: U2OS GFP-HIF1alpha nuclear intensity imaging; test: activators of HIF1alpha nuclear translocation – imaging, U2OS, high content, dry powder, set 3, orthogonal assay for HIF pathway activator project, dose response (AID 493239)
How it was run: (§1)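 Material: human osteosarcoma U2OS cells expressing GFP-HIF1alpha fusion; amount: 2,000 cells/well; compound: 8 concentrations, 3-fold steps; incubation: cells plated one day before dosing, compound exposure 24 h at 37 °C; measured by: 10X fluorescence microscopy, fixed cells, DAPI nuclear stain; control set: Desferrioxamine as positive control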

[2] = as above; settings: U2OS GFP-HIF1alpha nuclear intensity imaging; at 38 µM (top of the series)
How it was run: as §1

`Oc1ccc(CNC2CCc3ccccc32)c2cccnc12` (configuration not stated) showed an AC40 [1] of 10.3 µM.
Work on `c1ccc(-c2nnc(-c3ccccn3)nc2NCC2CC2)cc1` yielded an AC40 [1] of 3.09 µM.
With `CN1CCN(C(=O)c2cc(-c3ccccc3)on2)CC1` the activation [2] was -3.79% (inactive).
In the case of `O=C(Nc1ncc2ccccc2n1)c1cc(-c2ccccc2)on1`, the AC40 [1] is reported as 32.3 µM.
With `CC(C)(C)OC(=O)N1CCN(Cc2ccc(O)c3ncccc23)CC1` the AC40 [1] was > 38 µM (inactive).
In the case of `c1ccc(-c2nnc(-c3ccccn3)nc2N2CCC(C3CCCCC3)C2)cc1` (configuration not stated), the AC40 [1] is reported as 0.24 µM.
In the case of `CC1CN(Cc2ccc(O)c3ncccc23)CC(C)O1` (configuration not stated), the AC40 [1] is reported as 18.6 µM.
`c1ccc(-c2nnc(-c3ccccn3)nc2NCCCN2CCOCC2)cc1` showed an AC40 [1] of 5.94 µM.
For `CC(C)(C)CCNC(=O)c1cc(-c2ccccc2)on1`, the AC40 [1] was 18 µM.
In the case of `O=C(Nc1cnc2ccccc2c1)c1cc(-c2ccccc2)on1`, the activation [2] is reported as 8.34% (inactive).
In the case of `c1ccc(-c2nnc(Nc3nc(-c4ccccn4)nnc3-c3ccccc3)s2)cc1`, the AC40 [1] is reported as 7.75 µM.
For `CCCCNC(=O)c1cc(-c2ccccc2)on1`, the AC40 [1] was 5.94 µM.
In the case of `c1ccc(-c2nnc(-c3ccccn3)nc2NCC2CCOCC2)cc1`, the AC40 [1] is reported as 6.43 µM.
For `Cc1cccc(CNC(=O)c2cc(-c3ccccc3)on2)c1`, the activation [2] was 12.7% (inactive).
Compound `c1ccc(-c2cccc(CNc3nc(-c4ccccn4)nnc3-c3ccccc3)c2)cc1` has an AC40 [1] of 0.407 µM.
Work on `c1ccc(-c2csc(Nc3nc(-c4ccccn4)nnc3-c3ccccc3)n2)cc1` yielded an AC40 [1] of 0.88 µM.
In the case of `Cn1c(NC(=O)c2cc(-c3ccccc3)on2)nc2ccccc21`, the activation [2] is reported as -0.603% (inactive).
With `Cc1ccc(CNC(=O)c2cc(-c3ccccc3)on2)cc1` the activation [2] was 0.663% (inactive).
Work on `Cc1ccc(CNc2nc(-c3ccccn3)nnc2-c2ccccc2)cc1C` yielded an AC40 [1] of 0.779 µM.
For `OCC1CCN(c2nc(-c3ccccn3)nnc2-c2ccccc2)CC1`, the AC40 [1] was 13.6 µM.
With `O=C(c1cc(-c2ccccc2)on1)N1CCc2cccnc21` the activation [2] was 0.25% (inactive).
`O=C(NCCCCO)c1cc(-c2ccccc2)on1` showed an AC40 [1] of 2.08 µM.
`C=CCNc1nc(-c2ccccn2)nnc1-c1ccccc1` gave an AC40 [1] of 5.24 µM.
Compound `O=C(Nc1nc2ccccc2s1)c1cc(-c2ccccc2)on1` has an AC40 [1] of 20.1 µM.
For `Cn1c(-c2ccccc2)cnc1NC(=O)c1cc(-c2ccccc2)on1`, the AC40 [1] was > 38 µM (inactive).
With `C[C@H](Nc1nc(-c2ccccn2)nnc1-c1ccccc1)C1CCCCC1` the AC40 [1] was 0.866 µM.
With `c1ccc(-c2cnc(Nc3nc(-c4ccccn4)nnc3-c3ccccc3)s2)cc1` the AC40 [1] was 9.91 µM.
`Oc1ccc(CNC2Cc3ccccc3C2)c2cccnc12` gave an AC40 [1] of 4.22 µM.
With `OCC1CCN(Cc2ccc(O)c3ncccc23)CC1` the AC40 [1] was 4.02 µM.
`c1ccc(CCNc2nc(-c3ccccn3)nnc2-c2ccccc2)cc1` showed an AC40 [1] of 5.72 µM.
For `O=C(NCC1CC1)c1cc(-c2ccccc2)on1`, the AC40 [1] was 7.97 µM.
Compound `O=C(Nc1cn2ccccc2n1)c1cc(-c2ccccc2)on1` has an AC40 [1] of 3.04 µM.
With `O=C(Nc1nc(-c2ccccc2)cs1)c1cc(-c2ccccc2)on1` the activation [2] was 0.096% (inactive).
In the case of `O=C(c1cc(-c2ccccc2)on1)N1CCN(c2ccncc2)CC1`, the activation [2] is reported as 14% (inactive).
With `Oc1ccc(CN2CCC(Cc3ccccc3)CC2)c2cccnc12` the activation [2] was 592% (inactive).
`c1ccc(CNc2nc(-c3ccccn3)nnc2-c2ccccc2)cc1` showed an AC40 [1] of 2.07 µM.
With `O=C(Nc1nnc(-c2ccccc2)s1)c1cc(-c2ccccc2)on1` the activation [2] was -0.414% (inactive).
For `O=C(NC1CCc2ccccc2C1)c1cc(-c2ccccc2)on1` (configuration not stated), the AC40 [1] was > 38 µM (inactive).
In the case of `O=C(c1cc(-c2ccccc2)on1)N1CCC(N2CCOCC2)CC1`, the activation [2] is reported as -3.94% (inactive).
For `O=C(Nc1ccc2ccccc2n1)c1cc(-c2ccccc2)on1`, the activation [2] was 0.342% (inactive).
Compound `Cc1ccc(Nc2nc(-c3ccccn3)nnc2-c2ccccc2)cn1` has an AC40 [1] of 9.48 µM.
With `c1ccc(-c2nnc(-c3ccccn3)nc2NCc2cccnc2)cc1` the AC40 [1] was 3.21 µM.
For `Cc1ccccc1CNc1nc(-c2ccccn2)nnc1-c1ccccc1`, the AC40 [1] was 1.14 µM.
Compound `Cc1ccc(CNc2nc(-c3ccccn3)nnc2-c2ccccc2)cc1` has an AC40 [1] of 1.24 µM.
Compound `OCCCNc1nc(-c2ccccn2)nnc1-c1ccccc1` has an AC40 [1] of 12.1 µM.
In the case of `c1ccc(-c2nnc(-c3ccccn3)nc2Nc2nc3ccccc3s2)cc1`, the AC40 [1] is reported as 1.26 µM.
Work on `CN1CCN(c2nc(-c3ccccn3)nnc2-c2ccccc2)CC1` yielded an AC40 [1] of 8.8 µM.
With `O=C(Nc1ncc(-c2ccccc2)o1)c1cc(-c2ccccc2)on1` the activation [2] was 4.26% (inactive).
In the case of `Cc1cccc(NC(=O)c2cc(-c3ccccc3)on2)n1`, the activation [2] is reported as 7.71% (inactive).
`Clc1cccc(CNc2nc(-c3ccccn3)nnc2-c2ccccc2)c1` gave an AC40 [1] of 0.651 µM.
Work on `c1ccc(-c2nnc(-c3ccccn3)nc2NCCc2ccccn2)cc1` yielded an AC40 [1] of 4.57 µM.
In the case of `CN(C)c1nc(-c2ccccn2)nnc1-c1ccccc1`, the AC40 [1] is reported as 11.6 µM.
In the case of `N#CC1(c2ccccc2)CCN(Cc2ccc(O)c3ncccc23)CC1`, the AC40 [1] is reported as > 38 µM (inactive).
For `CN(C)CCNC(=O)c1cc(-c2ccccc2)on1`, the AC40 [1] was > 38 µM (inactive).
With `C[C@@H](Nc1nc(-c2ccccn2)nnc1-c1ccccc1)c1ccccc1` the AC40 [1] was 1.87 µM.
`O=C(NCCCN1CCOCC1)c1cc(-c2ccccc2)on1` gave an AC40 [1] of 14.8 µM.
Work on `COc1cccc(CNc2nc(-c3ccccn3)nnc2-c2ccccc2)c1` yielded an AC40 [1] of 1.08 µM.
`c1ccc(-c2nnc(-c3ccccn3)nc2NCCN2CCOCC2)cc1` gave an AC40 [1] of 7.2 µM.
Work on `c1ccc(-c2ccc(CNc3nc(-c4ccccn4)nnc3-c3ccccc3)cc2)cc1` yielded an AC40 [1] of 0.487 µM.
Work on `CC(Nc1nc(-c2ccccn2)nnc1-c1ccccc1)c1ccccc1` (configuration not stated) yielded an AC40 [1] of 1.48 µM.
For `Cc1cccc(CNc2nc(-c3ccccn3)nnc2-c2ccccc2)c1`, the AC40 [1] was 1.83 µM.
`O=C(NCCCO)c1cc(-c2ccccc2)on1` gave an AC40 [1] of 5.32 µM.
With `O=C(NCCN1CCOCC1)c1cc(-c2ccccc2)on1` the activation [2] was 248% (inactive).
Compound `c1ccc(-c2nnc(-c3ccccn3)nc2NCc2ccccn2)cc1` has an AC40 [1] of 6.35 µM.
In the case of `COc1ccccc1N1CCN(Cc2ccc(O)c3ncccc23)CC1`, the activation [2] is reported as 219% (inactive).
In the case of `Cc1ccccc1CNC(=O)c1cc(-c2ccccc2)on1`, the activation [2] is reported as 6.92% (inactive).
For `O=C(c1cc(-c2ccccc2)on1)N1CCC(N2CCCC2)CC1`, the activation [2] was 5.78% (inactive).
In the case of `CC(C)(C)CCNc1nc(-c2ccccn2)nnc1-c1ccccc1`, the AC40 [1] is reported as 0.77 µM and 0.585 µM.
In the case of `Oc1ccc(CN2CCc3ccccc3C2)c2cccnc12`, the AC40 [1] is reported as 3.58 µM and 20.4 µM.
With `O=C(c1cc(-c2ccccc2)on1)N1CCC(CO)CC1` the activation [2] was 8.11% (inactive).
In the case of `O=C(NCCN1CCCCC1)c1cc(-c2ccccc2)on1`, the AC40 [1] is reported as > 38 µM (inactive).
With `O=C(NCc1ccccc1)c1cc(-c2ccccc2)on1` the activation [2] was -3.06% (inactive).
In the case of `Cc1ccc(NC(=O)c2cc(-c3ccccc3)on2)cn1`, the AC40 [1] is reported as > 38 µM (inactive).
Compound `Oc1ccc(CN2CCC3CCCCC3C2)c2cccnc12` (configuration not stated) has an AC40 [1] of 5.44 µM.
With `O=C(NC1Cc2ccccc2C1)c1cc(-c2ccccc2)on1` the activation [2] was 7.61% (inactive).
`c1ccc(-c2nnc(-c3ccccn3)nc2Nc2cnc3ccccc3n2)cc1` showed an AC40 [1] of 3.16 µM.
In the case of `c1ccc(-c2nnc(-c3ccccn3)nc2NCC2CCCCC2)cc1`, the AC40 [1] is reported as 1.13 µM.
`O=C(NCCCn1ccnc1)c1cc(-c2ccccc2)on1` gave an AC40 [1] of 5.74 µM.
With `CC(C)(C)c1ccc(CNc2nc(-c3ccccn3)nnc2-c2ccccc2)cc1` the AC40 [1] was 0.169 µM.
Compound `C[C@@H](Nc1nc(-c2ccccn2)nnc1-c1ccccc1)C1CCCCC1` has an AC40 [1] of 0.515 µM.
Compound `c1ccc(-c2nnc(-c3ccccn3)nc2N2CCN(c3ccncc3)CC2)cc1` has an AC40 [1] of 5.44 µM.
With `Cc1cccc(Nc2nc(-c3ccccn3)nnc2-c2ccccc2)n1` the AC40 [1] was 2.98 µM.
`COc1ccc(CNc2nc(-c3ccccn3)nnc2-c2ccccc2)cc1` gave an AC40 [1] of 1.15 µM.
With `O=C(NCC1CCCCC1)c1cc(-c2ccccc2)on1` the AC40 [1] was > 38 µM (inactive).
`c1ccc(-c2nnc(-c3ccccn3)nc2N2CCC(c3ccccc3)C2)cc1` (configuration not stated) showed an AC40 [1] of 0.353 µM.
Work on `c1ccc(-c2nnc(-c3ccccn3)nc2N2CCC(N3CCOCC3)CC2)cc1` yielded an AC40 [1] of 3.85 µM.
Compound `Cn1c(-c2ccccc2)cnc1Nc1nc(-c2ccccn2)nnc1-c1ccccc1` has an AC40 [1] of 8.34 µM.
